This is a sample that favours compounds with a hit; in the whole collection about 2.6% have one here.
SENP1 FRET inh: SENP1 (human) catalytic domain inhibition; Q9P0U3; recombinant SENP1 catalytic domain, CyPet-SUMO1-YPet FRET cleavage; inhibition, % at 10 µM; 360,000 compounds, 0.21% hits; AID 624204;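 active means inhibition at least 30% at 10 µM, raw YFP signal under a set limit, fluorescence ratio 0.5 to 1.5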
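Material – human SENP1 catalytic domain · Input – SENP1 enzyme, 20 pM final · Compound dosing – single concentration of 10 µM compound, 0.5% DMSO final · Timing – enzyme reaction for 50 min at room temperature, dark · Measured by – FRET fluorescence in CFP and YFP emission channels · Control set – no-enzyme wells low, DMSO-plus-enzyme wells high control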
SENP6 block: inhibitors of human SENP6 protease; Q9GZR1; Recombinant SENP6 catalytic domain, aminoluciferin luminescence; inhibition, % at 10 µM; 330,000 compounds, 1.8% hits;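 active means inhibition above about 50% at the single tested dose, limit read from the data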
SENP8 block-1: inhibitors of human SENP8 protease; Q96LD8; purified SENP8, Z-RLRGG-aminoluciferin cleavage, luminescence; inhibition, % at 10 µM; 330,000 compounds, 1.2% hits; AID 2540; in the data active means inhibition above about 50%
Target sequence (Q96LD8 whole entry, looked up): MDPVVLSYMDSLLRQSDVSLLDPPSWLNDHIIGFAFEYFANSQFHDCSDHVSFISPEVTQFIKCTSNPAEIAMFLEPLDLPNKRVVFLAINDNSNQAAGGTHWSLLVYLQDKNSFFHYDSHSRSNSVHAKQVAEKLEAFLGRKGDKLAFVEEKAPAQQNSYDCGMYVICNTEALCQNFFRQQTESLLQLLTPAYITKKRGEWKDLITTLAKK
SENP7 inh: inhibitors of human SENP7 protease | inhibition, % at 5 µM | 330,000 compounds, 1.5% hits | recombinant SENP7, Z-RLRGG-aminoluciferin luminescence, 40 min | AID 434973 | Q9BQF6;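 active means inhibition above about 50% at the single test dose, limit read from the data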
SENP8 block-2: blocks human SENP8 cleavage of Nedd8 substrate; recombinant SENP8, Nedd8 substrate fluorescence; 360,000 compounds, 0.64% hits; inhibition, % at 20 µM; Q96LD8; in the data active means inhibition mostly above about 40%, no sharp cut-off; inactive means mostly below about 27%
UCH37 inh: inhibitors of human deubiquitinating enzyme UCH37 | inhibition, % (concentration not given with the values) | purified proteasome/UCH37, Ub-AMC cleavage fluorescence | 330,000 compounds, 0.33% hits | Q9Y5K5;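 active means mean inhibition over replicate wells above about 20%, limit read from the data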
Target sequence (Q9Y5K5 whole entry, looked up): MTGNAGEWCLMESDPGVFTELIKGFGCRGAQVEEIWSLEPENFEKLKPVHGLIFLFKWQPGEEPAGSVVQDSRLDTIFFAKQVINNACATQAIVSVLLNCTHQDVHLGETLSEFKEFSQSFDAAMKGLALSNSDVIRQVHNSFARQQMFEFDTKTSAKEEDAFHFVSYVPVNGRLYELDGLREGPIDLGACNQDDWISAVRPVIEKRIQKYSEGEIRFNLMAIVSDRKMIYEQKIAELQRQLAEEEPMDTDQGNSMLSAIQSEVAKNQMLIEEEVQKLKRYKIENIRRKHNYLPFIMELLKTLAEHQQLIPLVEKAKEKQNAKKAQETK
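Material: human UCH37 enzyme supplied as purified proteasome complex. Measure: % inhibition of Ub-AMC cleavage fluorescence. Medium: pH 7.4 Tris-HCl (50 mM) with ovalbumin, ATP-MgCl2, DTT. Times: 30 min preincubation with enzyme, 25 min cleavage at room temperature. Detection: AMC fluorescence intensity at 355/460 nm.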
Large screens that a line does not name were inactive.

CC(C)c1cc(C(=O)NN=C/C=C/c2ccccc2)n[nH]1	none (no result: SENP1 FRET inh, SENP6 block, SENP8 block-1, SENP7 inh, SENP8 block-2)
NC(=O)N=Nc1c(O)[nH]c2ccc([N+](=O)[O-])cc12	none
O=C1C(=NO)CCc2ccccc21	SENP8 block-2 42 (no result: SENP6 block, SENP8 block-1, SENP7 inh, UCH37 inh)
Oc1c(C=Nc2ccc(Cl)cn2)sc2ccccc12	SENP6 block 66, SENP7 inh 57
CC(=O)Nc1ccc2c(c1)OCCO2	none
COc1ccc(C(=O)COC(=O)c2cccnc2SC)cc1	SENP7 inh 71 (no result: UCH37 inh)
O=S(=O)(Nc1ccc(O)c2ccccc12)c1ccc(Br)cc1	SENP6 block 62 (no result: SENP1 FRET inh, SENP8 block-2, UCH37 inh)
Cc1ccc(S(=O)(=O)/N=C2\C=C(NS(=O)(=O)c3ccccc3)C(=O)c3ccccc32)cc1	SENP8 block-2 73.7 (no result: SENP6 block, SENP8 block-1, SENP7 inh, UCH37 inh)
COc1cc([N+](=O)[O-])cc(/C=C2/SC(=S)N(Cc3ccccc3)C2=O)c1O	SENP1 FRET inh 79, UCH37 inh 21 (no result: SENP6 block, SENP8 block-1, SENP7 inh)
Cc1nc(NC(=O)c2ccccc2)sc1-c1csc(Nc2ccc(Cl)cc2)n1	SENP6 block 50.9 (no result: SENP1 FRET inh, SENP8 block-2, UCH37 inh)
Cc1ccc(NC(=O)CN2C(=O)N/C(=C/c3cccn3-c3ccc(C(=O)O)cc3)C2=O)cc1	UCH37 inh 21.0 (no result: SENP6 block, SENP8 block-1, SENP7 inh)
Cc1cccc(-c2cc3nc(C)cc(C)n3n2)c1	SENP8 block-1 54, SENP7 inh 78
O=C(COc1ccc(-c2ccccc2)cc1)NN=Cc1cccnc1	none (no result: SENP1 FRET inh, SENP6 block, SENP8 block-1, SENP7 inh, SENP8 block-2)
Cc1cc(C)nc(NN=C/C(Cl)=C/c2ccccc2)n1	none (no result: SENP1 FRET inh, SENP6 block, SENP8 block-1, SENP7 inh, SENP8 block-2)
COc1ccc2nc(N3C(=O)/C(=C/c4ccc(Cl)cc4)NC3=S)sc2c1	SENP1 FRET inh 33.1 (no result: SENP6 block, SENP8 block-1, SENP7 inh)
CCc1ccc2nc(SCC(=O)N3CC(=O)Nc4ccccc43)c(C#N)cc2c1	SENP1 FRET inh 32
Cc1nn(C)cc1C=NNC(=O)c1ccc2c(c1)OCO2	none (no result: SENP1 FRET inh, SENP6 block, SENP8 block-1, SENP7 inh, SENP8 block-2)
COc1cccc(OC)c1C(=O)Nc1nc2ccc([N+](=O)[O-])cc2s1	UCH37 inh 21.2
CN(C)c1ccc(NC(=O)CSc2nnc(-c3ccco3)c(-c3ccco3)n2)cc1	SENP8 block-2 46
CCOC(=O)/C(C#N)=C1/C=C(C)NC(c2ccccc2O)=N1	none
O=C(CON=Cc1ccc(Cl)cc1Cl)NNC(=O)c1cccc(Cl)c1	none (no result: SENP1 FRET inh, SENP6 block, SENP8 block-1, SENP7 inh, SENP8 block-2)
CCCc1nc2c(s1)CCc1onc(-c3cccc([N+](=O)[O-])c3)c1-2	UCH37 inh 31.7
O=C1c2ccccc2C(=O)c2c1cccc2N1CCCC1	SENP8 block-2 46.3 (no result: SENP6 block, SENP8 block-1, SENP7 inh)
COc1ncnc2c1NC1=C(S2)C(=NCCC(=O)O)CC(C)(C)C1	SENP1 FRET inh 51.8
COc1ccc(N2C(=O)/C(=C/c3cccs3)NC2=S)cc1	none
C=CCOc1c(Br)cc(/C=C2/C(=O)ON=C2C)cc1OC	SENP8 block-2 32
O=C(Nc1ccccc1)c1ccccc1NC(=O)c1ccccc1C(=O)O	none
Cc1cc(C)c(S(=O)(=O)/N=C2\C=C(NS(=O)(=O)c3ccccc3)C(=O)c3ccccc32)c(C)c1	SENP8 block-2 73.3 (no result: UCH37 inh)
N#CC(c1nc2ccccc2nc1N1CCCC1)S(=O)(=O)c1ccccc1 (centres undefined)	SENP6 block 74, SENP8 block-1 72
CN(C)c1ncc(C2=C(Cl)C(=O)C(N3CCCC3)=C(Cl)C2=O)s1	SENP8 block-2 46
O=[N+]([O-])c1ccc(Sc2cccc[n+]2[O-])c2nonc12	SENP1 FRET inh 41 (no result: SENP6 block, SENP8 block-1, SENP7 inh)
OC(CN1CCN(c2cccc(Cl)c2)CC1)c1ccccc1 (centres undefined)	none
C#CCOc1c(Br)cc(/C=C2/C(=O)ON=C2C)cc1OC	none (no result: UCH37 inh)
Cc1c(N2C(=O)/C(=C\c3ccccc3O)SC2=S)c(=O)n(-c2ccccc2)n1C	none
CCOC(=O)C1Nc2ccc(Br)cc2C2C=CCC12 (centres undefined)	SENP8 block-2 59
Nc1ccc(N2CCN(c3ccc(Cl)c(Cl)c3)CC2)cc1	SENP8 block-2 41
CN(C)c1ccc(/C=[N+](\[O-])C(C)(C)C=NO)cc1	UCH37 inh 22.9 (no result: SENP1 FRET inh, SENP6 block, SENP8 block-1, SENP7 inh, SENP8 block-2)
O=C(NN=Cc1cccc(O)c1)c1ccc2c(c1)OCCO2	none (no result: SENP1 FRET inh, SENP6 block, SENP8 block-1, SENP7 inh, SENP8 block-2)
CC1=Nc2cccc3cccc(c23)N1C	SENP8 block-2 44
Cc1c(C(=O)NN=Cc2ccc(N3CCOCC3)cc2)nc2ccccn12	none (no result: SENP1 FRET inh, SENP6 block, SENP8 block-1, SENP7 inh, SENP8 block-2)
CCOc1cc(C=NNC(=O)c2cc(C3CC3)[nH]n2)ccc1O	none (no result: SENP1 FRET inh, SENP6 block, SENP8 block-1, SENP7 inh, SENP8 block-2)
Cc1cccc(NC(=O)c2ccc(N3CCCCC3)c([N+](=O)[O-])c2)n1	SENP6 block 76, SENP7 inh 73
CC(=O)Oc1cc2cccc(OC(C)=O)c(=O)c2c(OC(C)=O)c1OC(C)=O	SENP8 block-2 44
O=C(NN=Cc1c[nH]c2ccccc12)c1ccn[nH]1	none (no result: SENP1 FRET inh, SENP6 block, SENP8 block-1, SENP7 inh, SENP8 block-2)
Nc1ccc2c(c1)C(=O)c1ccccc1-2	none
Oc1c(Br)cccc1C=Nc1ncn[nH]1	none (no result: SENP1 FRET inh, SENP6 block, SENP8 block-1, SENP7 inh, SENP8 block-2)
O=[N+]([O-])c1ccccc1C1Nc2cccc3cccc(c23)N1	SENP8 block-2 51
CCOc1cc(-c2nc(-c3ccccc3OC)no2)cc(OCC)c1OCC	none
NS(=O)(=O)c1ccc2nc(NC(=O)c3ccc(Br)o3)sc2c1	none
Cc1sc(NC(=O)C2C3CCC(O3)C2C(=O)O)nc1-c1ccc(CC(C)C)cc1 (centres undefined)	SENP6 block 56 (no result: UCH37 inh)
Cc1ccccc1NCC(=O)NN=C/C=C/c1cccc([N+](=O)[O-])c1	none (no result: SENP1 FRET inh, SENP6 block, SENP8 block-1, SENP7 inh, SENP8 block-2)
COc1cc(C=NNC(=O)Cc2ccccc2)cc([N+](=O)[O-])c1O	UCH37 inh 22 (no result: SENP1 FRET inh, SENP6 block, SENP8 block-1, SENP7 inh, SENP8 block-2)

Source: PubChem BioAssay
